Experimental data reported in ChEMBL document CHEMBL1139400, “Thiadiazolopiperazinyl ureas as inhibitors of fatty acid amide hydrolase” (Bioorg Med Chem Lett, 2008).
Activity calls are given as the source filed them. The calls are words filed in the database; no cut-off is given here.

Assays:
[1] = molecular target: T1, Fatty-acid amide hydrolase 1 (Rattus norvegicus) (UniProt P97612); experiment: Inhibition of rat FAAH assessed as recovery of enzyme activity at IC80 concentration after 18 hrs at 4 degC by dialysis
T1 sequence (whole entry): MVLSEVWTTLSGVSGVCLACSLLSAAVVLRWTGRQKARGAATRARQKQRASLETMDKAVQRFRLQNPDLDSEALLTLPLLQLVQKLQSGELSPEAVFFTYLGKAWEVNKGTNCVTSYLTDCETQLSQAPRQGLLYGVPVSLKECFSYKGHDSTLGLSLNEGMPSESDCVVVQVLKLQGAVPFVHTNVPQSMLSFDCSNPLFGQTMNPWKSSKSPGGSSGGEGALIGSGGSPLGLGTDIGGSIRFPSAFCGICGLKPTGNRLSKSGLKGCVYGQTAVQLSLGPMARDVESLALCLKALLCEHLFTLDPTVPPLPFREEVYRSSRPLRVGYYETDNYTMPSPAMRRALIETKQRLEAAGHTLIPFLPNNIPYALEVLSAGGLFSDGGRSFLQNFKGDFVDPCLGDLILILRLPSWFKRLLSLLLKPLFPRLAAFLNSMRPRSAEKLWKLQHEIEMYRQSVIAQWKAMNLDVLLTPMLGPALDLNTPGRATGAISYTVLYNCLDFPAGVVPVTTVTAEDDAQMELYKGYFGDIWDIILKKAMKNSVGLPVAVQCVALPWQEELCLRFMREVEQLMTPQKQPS

[2] = tested on: Rattus norvegicus; experiment: Increase in anandamide levels in rat brain at 20 mg/kg, ip after 4 hrs relative to control; type: functional; conditions: route intraperitoneal
Procedure, shortened: (§1)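 Rats dosed at 20 mg/kg i.p.; anandamide levels measured in brain tissue at 4 h post dose, compared with control.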

[3] = Mean retention time in rat at 10 mg/kg, po; type: ADME, organism-based; parameters: dose 10 mg/kg, route oral; conditions: in vivo
[4] = Mean retention time in rat at 1 mg/kg, iv; type: ADME, organism-based; parameters: dose 1 mg/kg, route intravenous; conditions: in vivo
[5] = Clearance in rat at 10 mg/kg, ip; type: ADME, organism-based; parameters: dose 10 mg/kg, route intraperitoneal; conditions: in vivo
[6] = Clearance in rat at 10 mg/kg, po; type: ADME, organism-based; parameters: dose 10 mg/kg, route oral; conditions: in vivo
[7] = Tmax in rat plasma at 20 mg/kg, ip; type: ADME, organism-based; parameters: dose 20 mg/kg, route intraperitoneal
[8] = Bioavailability in rat at 10 mg/kg, ip; type: ADME, organism-based; conditions: in vivo
[9] = Half life in rat plasma at 10 mg/kg, ip; type: ADME, organism-based; parameters: dose 10 mg/kg, route intraperitoneal
[10] = Tmax in rat at 10 mg/kg, ip; type: ADME, organism-based; parameters: dose 10 mg/kg, route intraperitoneal; conditions: in vivo
[11] = Tmax in rat at 10 mg/kg, po; type: ADME, organism-based; parameters: dose 10 mg/kg, route oral; conditions: in vivo
[12] = Mean retention time in rat at 10 mg/kg, ip; type: ADME, organism-based; parameters: dose 10 mg/kg, route intraperitoneal; conditions: in vivo
[13] = molecular target: T1, Fatty-acid amide hydrolase 1 (Rattus norvegicus); experiment: Inhibition of rat FAAH assessed as recovery of enzyme activity at IC80 concentration after 18 hrs at 22 degC by dialysis
[14] = tested on: Rattus norvegicus; experiment: Volume of distribution in rat at 10 mg/kg, ip; type: ADME, organism-based; parameters: dose 10 mg/kg, route intraperitoneal; conditions: in vivo
[15] = Cmax in rat at 10 mg/kg, po; type: ADME, organism-based; parameters: dose 10 mg/kg, route oral; conditions: in vivo
[16] = Tmax in rat brain at 20 mg/kg, ip; type: ADME, organism-based; parameters: dose 20 mg/kg, route intraperitoneal
[17] = Half life in rat plasma at 1 mg/kg, iv; type: ADME, organism-based; parameters: dose 1 mg/kg, route intravenous
[18] = Clearance in rat at 1 mg/kg, iv; type: ADME, organism-based; parameters: dose 1 mg/kg, route intravenous; conditions: in vivo
[19] = Oral bioavailability in rat at 10 mg/kg; type: ADME, organism-based; conditions: in vivo
[20] = tested on: Rattus norvegicus; experiment: Increase in anandamide levels in rat brain at 20 mg/kg, ip; type: functional, organism-based; parameters: dose 20 mg/kg; procedure, shortened: as §1
[21] = tested on: Rattus norvegicus; experiment: Ex vivo inhibition of FAAH in rat brain assessed as recovered enzyme activity at 20 mg/kg, ip after 24 hrs relative to control; type: functional; parameters: scale not given: the % may be the effect or the level left; conditions: route intraperitoneal
Procedure, shortened: (§2)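 Rats dosed once at 20 mg/kg i.p.; brains removed at time points up to 24 h and FAAH activity measured ex vivo, expressed relative to untreated animals.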

[22] = Cmax in rat brain at 20 mg/kg, ip; type: ADME, organism-based; parameters: dose 20 mg/kg, route intraperitoneal
[23] = molecular target: T2, Fatty-acid amide hydrolase 1 (Rattus norvegicus, UniProt P97612); experiment: Inhibition of rat FAAH preincubated for 20 mins
T2 sequence (P97612 whole entry): T1 sequence (whole entry)

[24] = Cmax in rat plasma at 20 mg/kg, ip; type: ADME, organism-based; parameters: dose 20 mg/kg, route intraperitoneal
[25] = Half life in rat plasma at 10 mg/kg, po; type: ADME, organism-based; parameters: dose 10 mg/kg, route oral
[26] = Cmax in rat at 10 mg/kg, ip; type: ADME, organism-based; parameters: dose 10 mg/kg, route intraperitoneal; conditions: in vivo
[27] = Volume of distribution in rat at 1 mg/kg, iv; type: ADME, organism-based; parameters: dose 1 mg/kg, route intravenous; conditions: in vivo
[28] = Blood-brain barrier coefficient in rat assessed as log of ratio of brain AUC to plasma AUC at 20 mg/kg, ip; type: ADME, organism-based; parameters: dose 20 mg/kg, route intraperitoneal
[29] = Cmax in rat at 1 mg/kg, iv; type: ADME, organism-based; parameters: dose 1 mg/kg, route intravenous; conditions: in vivo
[30] = tested on: Rattus norvegicus; experiment: Volume of distribution in rat at 10 mg/kg, po; type: ADME, organism-based; parameters: dose 10 mg/kg, route oral; conditions: in vivo
[31] = species: Rattus norvegicus; experiment: Inhibition of rat liver esterase assessed as ester (4-nitrophenyl-acetate) hydrolysis at 10 uM after 30 mins
Procedure, shortened: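 Rat liver microsomes; carboxylesterase activity read as change in rate of 4-nitrophenyl-acetate hydrolysis; compound at 10 with 30 min preincubation; DMSO vehicle control; % relative activity.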

[32] = tested on: Rattus norvegicus; experiment: Ex vivo inhibition of FAAH in rat brain at 20 mg/kg, ip; type: functional, organism-based; parameters: dose 20 mg/kg; procedure, shortened: as §2

O=C(Nc1ccccc1)N1CCN(c2nc(-c3ccccc3)ns2)CC1
Activity [1]: Active | fold change (FC) [2]: 1.4 | MRT [3]: 6.37 h | MRT [4]: 0.817 h | CL/F [5]: 32 mL/min | CL/F [6]: 116 mL/min | Tmax [7]: 0.75 h | bioavailability [8]: 20% | half-life [9]: 1.57 h | Tmax [10]: 0.583 h | Tmax [11]: 1.83 h | MRT [12]: 2.25 h | Activity [13]: inactive | Vd [14]: 4.6 L | Cmax [15]: 0.301 µM | Tmax [16]: 2 h | half-life [17]: 0.567 h | clearance [18]: 6 mL/min | bioavailability [19]: 5% | Activity [20]: Active | Activity [21]: 25% | Cmax [22]: 6.04 µM | IC50 [23]: 34 nM | Cmax [24]: 26.9 µM | half-life [25]: 4.4 h | Cmax [26]: 1.58 µM | Vd [27]: 0.57 L | Kp [28]: 0.042 | Cmax [29]: 3.06 µM | Vd [30]: 45 L | Activity [31]: inactive | Activity [32]: Active
